Results taken from ChEMBL document CHEMBL1142506, “(3S)-N-(L-Aminoacyl)-1,2,3,4-tetrahydroisoquinolines, a class of novel antithrombotic agents: synthesis, bioassay, 3D QSAR, and ADME analysis” (Bioorg Med Chem, 2008).
Square brackets hold non-standard residues; d marks the D form. Peptide text beside a SMILES is read from it. Tic = O=C(O)[C@@H]1Cc2ccccc2CN1

Key:
[1] = system: Rattus norvegicus; assay: Antithrombotic activity in Wistar rat assessed as wet thrombus weight at 5 umol/kg; format: functional
In short: (§1)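 Male Wistar rats (250–300 g) got the test agent orally, dissolved in NS and kept on ice; NS served as vehicle. After 45 min, rats were anesthetized with pentobarbital sodium (80.0 mg/kg ip). An extracorporeal carotid artery–jugular vein polyethylene cannula holding a weighed 6 cm thread was placed, and the wet thrombus weight on the thread was recorded.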

[2] = system: Platelet; assay: Inhibition of arachidonic acid-induced platelet aggregation in pig blood; format: functional, cell-based; conditions: Sus scrofa
In short: (§2)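 Pig blood was spun at 1000g for 10 min to give PRP and at 1500g for 10 min to give PPP. PRP was adjusted to 2 × 10^8 platelets/ml with autologous PPP. The sample was preincubated with test agent or NS. Agonist final concentrations, each in NS: ADP 10 µM, AA 350 µM, PAF 0.1 µM, thrombin 0.1 U/ml. Optical aggregometry ran 5 min at 37 °C. Peak height gave maximal aggregation; % inhibition versus NS gave IC50.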

[3] = system: Platelet; assay: Inhibition of platelet-activating factor-induced platelet aggregation in pig blood; format: functional, cell-based; conditions: Sus scrofa; in short: as §2
[4] = system: Platelet; assay: Inhibition of adenosine diphosphate-induced platelet aggregation in pig blood; format: functional, cell-based; conditions: Sus scrofa; in short: as §2
[5] = system: Platelet; assay: Inhibition of thrombin-induced platelet aggregation in pig blood; format: functional, cell-based; conditions: Sus scrofa; in short: as §2
[6] = system: Rattus norvegicus; assay: Antithrombotic activity in Wistar rat assessed as wet thrombus weight at 15 umol/kg; format: functional; in short: as §1
[7] = system: Rattus norvegicus; assay: Antithrombotic activity in Wistar rat assessed as wet thrombus weight at 500 nmol/kg; format: functional
In short: (§3)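 Dose series (5 µmol/kg, 500 nmol/kg, 50 nmol/kg, 5 nmol/kg) given by intravenous injection to male Wistar rats (250–300 g) in an arteriovenous cannula model containing a weighed 6 cm thread. Anesthesia was pentobarbital sodium (80.0 mg/kg ip) with NS vehicle. Wet thrombus weight is given as mean ± SD, n = 12.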

[8] = system: Rattus norvegicus; assay: Antithrombotic activity in Wistar rat assessed as wet thrombus weight at 50 nmol/kg; format: functional; in short: as §3
[9] = system: Rattus norvegicus; assay: Antithrombotic activity in Wistar rat assessed as wet thrombus weight at 5 nmol/kg; format: functional; in short: as §3
[10] = system: Rattus norvegicus; assay: Antithrombotic activity in Wistar rat assessed as wet thrombus weight at 22 x 5 umol/kg; format: functional; in short: as §1
[11] = system: Rattus norvegicus; assay: Antithrombotic activity in Wistar rat assessed as wet thrombus weight at 110 x 5 umol/kg; format: functional; in short: as §1

Structure (SMILES) | IC50 [2] | IC50 [3] | IC50 [4] | IC50 [5] | Activity [1] | Activity [6] | Activity [7] | Activity [8] | Activity [9] | Activity [10] | Activity [11]
O=C(O)[C@@H]1Cc2ccccc2CN1 | 452 nM | 960 nM | 552 nM | 882 nM | 26.88 mg | 21.52 mg |  |  |  |  | 
N=C(N)NCCC[C@H](N)C(=O)N1Cc2ccccc2C[C@H]1C(=O)O (H-Arg-[Tic]-OH) | 217 nM | 517 nM | 210 nM | 565 nM | 20.06 mg |  |  |  |  |  | 
NC(=O)C[C@H](N)C(=O)N1Cc2ccccc2C[C@H]1C(=O)O (H-Asn-[Tic]-OH) | 407 nM | 360 nM | 534 nM | 495 nM | 22.66 mg |  |  |  |  |  | 
N[C@@H](CCC(=O)O)C(=O)N1Cc2ccccc2C[C@H]1C(=O)O (H-Glu-[Tic]-OH) | 298 nM | 544 nM | 494 nM | 589 nM | 20.87 mg |  |  |  |  |  | 
NCC(=O)N1Cc2ccccc2C[C@H]1C(=O)O (H-Gly-[Tic]-OH) | 423 nM | 875 nM | 365 nM | 761 nM | 21.17 mg |  |  |  |  |  | 
CC(C)C[C@H](N)C(=O)N1Cc2ccccc2C[C@H]1C(=O)O (H-Leu-[Tic]-OH) | 238 nM | 892 nM | 336 nM | 730 nM | 19.12 mg |  |  |  |  |  | 
CSCC[C@H](N)C(=O)N1Cc2ccccc2C[C@H]1C(=O)O (H-Met-[Tic]-OH) | 430 nM | 409 nM | 265 nM | 607 nM | 19.56 mg |  |  |  |  |  | 
O=C(O)[C@@H]1Cc2ccccc2CN1C(=O)[C@@H]1CCCN1 (H-Pro-[Tic]-OH) | 382 nM | 507 nM | 373 nM | 590 nM | 21.09 mg |  |  |  |  |  | 
N[C@@H](Cc1c[nH]c2ccccc12)C(=O)N1Cc2ccccc2C[C@H]1C(=O)O (H-Trp-[Tic]-OH) | 572 nM | 422 nM | 194 nM | 720 nM | 19.47 mg |  |  |  |  |  | 
N[C@@H](Cc1ccc(O)cc1)C(=O)N1Cc2ccccc2C[C@H]1C(=O)O (H-Tyr-[Tic]-OH) | 526 nM | 668 nM | 327 nM | 738 nM | 20.92 mg |  |  |  |  |  | 
CC(=O)Oc1ccccc1C(=O)O [ASPIRIN] |  |  |  |  |  |  |  |  |  | 27.6 mg | 13.22 mg
O=C(O)[C@@H]1Cc2c([nH]c3ccccc23)CN1 [CYCLOMETHYLTRYPTOPHAN] | 3430 nM | 3180 nM | 3320 nM | 3290 nM |  |  |  |  |  |  | 

Continued by falling IC50 [2], values first:

IC50 [2] | IC50 [3] | IC50 [4] | IC50 [5] | Structure (SMILES) | Activity [1] | Activity [6] | Activity [7] | Activity [8] | Activity [9] | Activity [10] | Activity [11]
666 nM | 632 nM | 389 nM | 653 nM | CC(C)[C@H](N)C(=O)N1Cc2ccccc2C[C@H]1C(=O)O (H-Val-[Tic]-OH) | 20.12 mg |  |  |  |  |  | 
573 nM | 527 nM | 370 nM | 851 nM | N[C@@H](Cc1ccccc1)C(=O)N1Cc2ccccc2C[C@H]1C(=O)O (H-Phe-[Tic]-OH) | 22.23 mg |  |  |  |  |  | 
535 nM | 404 nM | 240 nM | 879 nM | C[C@@H](O)[C@H](N)C(=O)N1Cc2ccccc2C[C@H]1C(=O)O (H-Thr-[Tic]-OH) | 20.73 mg |  |  |  |  |  | 
521 nM | 670 nM | 324 nM | 684 nM | N[C@@H](Cc1c[nH]cn1)C(=O)N1Cc2ccccc2C[C@H]1C(=O)O (H-His-[Tic]-OH) | 21.78 mg |  |  |  |  |  | 
465 nM | 831 nM | 315 nM | 674 nM | CC[C@H](C)[C@H](N)C(=O)N1Cc2ccccc2C[C@H]1C(=O)O (H-Ile-[Tic]-OH) | 21.14 mg |  |  |  |  |  | 
440 nM | 945 nM | 651 nM | 741 nM | C[C@H](N)C(=O)N1Cc2ccccc2C[C@H]1C(=O)O (H-Ala-[Tic]-OH) | 20.3 mg |  |  |  |  |  | 
369 nM | 383 nM | 345 nM | 902 nM | N[C@@H](CC(=O)O)C(=O)N1Cc2ccccc2C[C@H]1C(=O)O (H-Asp-[Tic]-OH) | 20.3 mg |  |  |  |  |  | 
351 nM | 392 nM | 302 nM | 555 nM | NC(=O)CC[C@H](N)C(=O)N1Cc2ccccc2C[C@H]1C(=O)O (H-Gln-[Tic]-OH) | 21.3 mg |  |  |  |  |  | 
344 nM | 472 nM | 323 nM | 829 nM | NCCCC[C@H](N)C(=O)N1Cc2ccccc2C[C@H]1C(=O)O (H-Lys-[Tic]-OH) | 21.31 mg |  |  |  |  |  | 
215 nM | 267 nM | 103 nM | 498 nM | N[C@@H](CO)C(=O)N1Cc2ccccc2C[C@H]1C(=O)O (H-Ser-[Tic]-OH) | 18 mg |  | 18.31 mg | 22.54 mg | 28.58 mg |  | 
